According to ChEMBL document CHEMBL3232844, “Synthesis and structure activity relationships of schweinfurthin indoles” (2014):

Assays:
Assay type in all cases: functional
[1] = tested on: K562; test: Cytotoxicity against human K562 cells; conditions: for CC50: read-out: pLC50 (the source's name) (converted); for TGI: read-out: pTGI (converted)
Procedure, shortened: (§1)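 Tested in a 60-cell-line human tumor panel screen; the read-out is growth inhibition, reported as GI50 for each cell line.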

[2] = tested on: RPMI-8226; test: Cytotoxicity against human RPMI8226 cells; conditions: for CC50: read-out: pLC50 (the source's name) (converted); for TGI: read-out: pTGI (converted); procedure, shortened: as §1
[3] = Cytotoxicity against human EKVX cells; conditions: for TGI: read-out: pTGI (converted); procedure, shortened: as §1
[4] = tested on: HOP-92; test: Cytotoxicity against human HOP92 cells; conditions: for CC50: read-out: pLC50 (the source's name) (converted); for TGI: read-out: pTGI (converted); procedure, shortened: as §1
[5] = tested on: NCI-H226; test: Cytotoxicity against human NCI-H226 cells; conditions: for TGI: read-out: pTGI (converted); procedure, shortened: as §1
[6] = tested on: NCI-H23; test: Cytotoxicity against human NCI-H23 cells; conditions: for CC50: read-out: pLC50 (the source's name) (converted); for TGI: read-out: pTGI (converted); procedure, shortened: as §1
[7] = tested on: SW-620; test: Cytotoxicity against human SW620 cells; conditions: for CC50: read-out: pLC50 (the source's name) (converted); for TGI: read-out: pTGI (converted)
Procedure, shortened: (§2)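 Cell line run as part of the 60-cell-line screening panel; growth inhibition was reported as a GI50 for each line.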

[8] = tested on: Malme-3M; test: Cytotoxicity against human MALME-3M cells; conditions: for CC50: read-out: pLC50 (the source's name) (converted); for TGI: read-out: pTGI (converted); procedure, shortened: as §1
[9] = tested on: M14; test: Cytotoxicity against human M14 cells; conditions: for CC50: read-out: pLC50 (the source's name) (converted); for TGI: read-out: pTGI (converted); procedure, shortened: as §1
[10] = tested on: NCI-H522; test: Cytotoxicity against human NCI-H522 cells; conditions: for CC50: read-out: pLC50 (the source's name) (converted); for TGI: read-out: pTGI (converted); procedure, shortened: as §1
[11] = tested on: SK-MEL-28; test: Cytotoxicity against human SK-MEL-28 cells; conditions: for CC50: read-out: pLC50 (the source's name) (converted); for TGI: read-out: pTGI (converted); procedure, shortened: as §1
[12] = Cytotoxicity against human OVCAR3 cells; conditions: for GI50: OVCAR-3; for CC50: OVCAR-3, read-out: pLC50 (the source's name) (converted); for TGI: OVCAR-3, read-out: pTGI (converted); procedure, shortened: as §1
[13] = Cytotoxicity against human OVCAR8 cells; conditions: for GI50: OVCAR-8; for CC50: OVCAR-8, read-out: pLC50 (the source's name) (converted); for TGI: OVCAR-8, read-out: pTGI (converted); procedure, shortened: as §1
[14] = tested on: RXF 393; test: Cytotoxicity against human RXF393 cells; conditions: for TGI: read-out: pTGI (converted); procedure, shortened: as §1
[15] = Cytotoxicity against human UO31 cells; conditions: for GI50 / LC50: UO-31; for TGI: UO-31, read-out: pTGI (converted); procedure, shortened: as §2
[16] = Cytotoxicity against human Hs578T cells; conditions: Hs-578T; for TGI: read-out: pTGI (converted); procedure, shortened: as §1
[17] = tested on: MDA-MB-468; test: Cytotoxicity against human MDA-MB-468 cells; procedure, shortened: as §1
[18] = read-out: pLC50 (the source's name) (converted)

Compound: COc1cc(/C=C/c2cc(OC)c3ccn(C)c3c2)cc2c1O[C@]1(C)CC[C@@H](O)C(C)(C)[C@H]1C2
- GI50 [1]: 1 µM
- CC50 [1]: > 100 µM
- TGI [1]: 33.1 µM
- GI50 [2]: 0.17 µM
- CC50 [2]: > 100 µM
- TGI [2]: 2 µM
- GI50 [3]: 1.58 µM
- TGI [3]: 49 µM
- GI50 [4]: 1.2 µM
- CC50 [4]: > 100 µM
- TGI [4]: 5.75 µM
- GI50 [5]: 6.03 µM
- TGI [5]: > 100 µM
- GI50 [6]: 2.69 µM
- CC50 [6]: > 100 µM
- TGI [6]: 57.5 µM
- GI50 [7]: 1.29 µM
- CC50 [7]: 10.5 µM
- TGI [7]: 3.39 µM
- GI50 [8]: 3.8 µM
- CC50 [8]: > 100 µM
- TGI [8]: 47.9 µM
- GI50 [9]: 0.575 µM
- CC50 [9]: 45.7 µM
- TGI [9]: 16.6 µM
- GI50 [10]: 1.82 µM
- CC50 [10]: > 100 µM
- TGI [10]: 8.13 µM
- GI50 [11]: 1.74 µM
- CC50 [11]: 64.6 µM
- TGI [11]: 17.4 µM
- GI50 [12]: 6.46 µM
- CC50 [12]: 57.5 µM
- TGI [12]: 23.4 µM
- GI50 [13]: 9.33 µM
- CC50 [13]: > 100 µM
- TGI [13]: > 100 µM
- GI50 [14]: 0.0447 µM
- LC50 [14]: 4.27 µM
- TGI [14]: 0.275 µM
- GI50 [15]: 0.501 µM
- LC50 [15]: > 100 µM
- TGI [15]: 3.02 µM
- GI50 [16]: 0.355 µM
- LC50 [16]: > 100 µM
- TGI [16]: 5.01 µM
- GI50 [17]: 1.23 µM
- LC50 [17]: > 100 µM

Compound: COc1cc(/C=C/c2cc(OC)c3c(C/C=C(\C)CCC=C(C)C)c[nH]c3c2)cc2c1O[C@]1(C)CC[C@@H](O)C(C)(C)[C@H]1C2
- GI50 [1]: 0.427 µM
- CC50 [1]: > 100 µM
- TGI [1]: 3.89 µM
- GI50 [2]: 0.126 µM
- CC50 [2]: > 100 µM
- TGI [2]: 0.617 µM
- GI50 [3]: 1.82 µM
- CC50 [3, 18]: > 100 µM
- TGI [3]: > 100 µM
- GI50 [4]: 0.302 µM
- CC50 [4]: > 100 µM
- TGI [4]: 16.6 µM
- GI50 [5]: 8.32 µM
- CC50 [5, 18]: 61.7 µM
- TGI [5]: 24.5 µM
- GI50 [6]: 2.34 µM
- CC50 [6]: 66.1 µM
- TGI [6]: 16.6 µM
- GI50 [7]: 1.17 µM
- CC50 [7]: 5.89 µM
- TGI [7]: 2.63 µM
- GI50 [8]: 1.82 µM
- CC50 [8]: 77.6 µM
- TGI [8]: 19.5 µM
- GI50 [9]: 1.17 µM
- CC50 [9]: 8.51 µM
- TGI [9]: 3.16 µM
- GI50 [10]: 1.55 µM
- CC50 [10]: 8.51 µM
- TGI [10]: 3.63 µM
- GI50 [11]: 1.05 µM
- CC50 [11]: 8.32 µM
- TGI [11]: 2.95 µM
- GI50 [12]: 5.5 µM
- CC50 [12]: 47.9 µM
- TGI [12]: 20 µM
- GI50 [13]: 12.6 µM
- CC50 [13]: > 100 µM
- TGI [13]: 36.3 µM
- GI50 [14]: 0.055 µM
- LC50 [14]: 1 µM
- TGI [14]: 0.251 µM
- GI50 [15]: 0.631 µM
- LC50 [15]: > 100 µM
- TGI [15]: 14.1 µM
- GI50 [16]: 0.219 µM
- LC50 [16]: > 100 µM
- TGI [16]: 1.66 µM
- GI50 [17]: 1.32 µM
- LC50 [17]: 33.1 µM
- TGI ([17]; read-out: pTGI (converted)): 8.51 µM
